MrgX1 antagonist = antagonists of human MrgX1 receptor, primary screen, HEK293 cells, Fluo-4 calcium flux; Mas-related G-protein coupled receptor member X1 (Homo sapiens), Q96LB2; BAM8-22 antagonism; hits give low values; B-score at 10 µM; hit rate 1.3% among 310,000; AID 588676, 2011;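 active = calcium-response B-score plate-corrected more than 3 library SD below zero, starting fluorescence within 5 deviations, no agonist response on first addition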;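 note: peak minus trough fluorescence over baseline after final BAM8-22 challenge near maximal dose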
Target sequence (Q96LB2 whole entry, looked up): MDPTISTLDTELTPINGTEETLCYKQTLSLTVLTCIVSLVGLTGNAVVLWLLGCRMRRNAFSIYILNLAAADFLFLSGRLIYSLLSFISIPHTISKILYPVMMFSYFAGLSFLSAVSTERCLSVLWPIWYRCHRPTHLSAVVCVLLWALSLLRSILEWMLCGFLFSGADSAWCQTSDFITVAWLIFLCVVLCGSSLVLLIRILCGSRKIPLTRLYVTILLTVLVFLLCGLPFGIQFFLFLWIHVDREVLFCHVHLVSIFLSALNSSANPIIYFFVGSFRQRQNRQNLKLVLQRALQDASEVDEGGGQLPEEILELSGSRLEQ
MrgX1 ag = agonists of human MrgX1 receptor, primary screen, HEK293 cells, Fluo-4 calcium flux. Mas-related G-protein coupled receptor member X1 (Homo sapiens), Q96LB2. Fluo-4 calcium fluorescence, agonist mode; hits give high values. B-score at 10 µM. hit rate 0.44% among 310,000. AID 588627, 2011;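 active = calcium response B-score plate-corrected fluorescence ratio at least 3 library SD, with starting fluorescence B-score inside 5 SD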
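times = overnight plating, then 30 min 37 °C plus 30 min room-temperature dye loading | assay system = stable human MrgX1 HEK293 cell line | input = fifteen thousand cells per well | signal = kinetic calcium dye fluorescence, Fluo-4 NW | dosing = compound delivered in addition one of three | read-out = B-scored fluorescence response ratio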
MrgX1 PAM = positive allosteric modulators of MrgX1, primary screen, HEK293 cells, Fluo-4 calcium flux | AID 588675, 2011 | B-score at 10 µM | Mas-related G-protein coupled receptor member X1 (Homo sapiens), Q96LB2 | hit rate 0.63% among 310,000 | FDSS; hits give high values;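 active = plate-corrected calcium response at least 3 library SD above typical, normal starting fluorescence, not activating the receptor alone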;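 note: compound read alongside a low EC10 to EC30 dose of BAM8-22 agonist; peak minus trough fluorescence over baseline measured at the second addition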
RGS4 act = RGS4 potentiators or activators, primary screen, cell-based, HEK293 M3R inducible RGS4, calcium flux | carbachol calcium flux Fluo4; hits give low values | B-score at 10 µM | hit rate 0.92% among 310,000 | AID 463111, 2010;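 active = B-score of the integrated calcium signal more than 4 SD below the library mean, with starting fluorescence not abnormally high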;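 note: negative B-score means reduced calcium response which marks RGS4 activation or potentiation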
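Material: M3R-expressing HEK293 line, RGS4 induced by doxycycline | Schedule: Overnight RGS4 induction, 30 min dye load 37 °C, 20 min compound RT | Measured by: Fluo4 fluorescence kinetic imaging of calcium | Read-out: Integrated calcium ratio converted to B score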
RGS4 block = RGS4 inhibitors, primary screen, cell-based, HEK293 M3R inducible RGS4, calcium flux | Regulator of G-protein signaling 4 (Homo sapiens), P49798 | Fluo-4 calcium flux; hits give high values; triggered by carbachol at its EC20 | B-score at 10 µM | hit rate 0.45% among 310,000;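 active = B-score, a plate-corrected calcium signal, over three deviations above library mean, with baseline fluorescence within five deviations of library mean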;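 note: RGS4 expression induced by doxycycline in cells with stable M3 receptor; B-score is computed from the integrated fluorescence ratio over baseline after carbachol; higher B-score means a larger calcium signal and so more RGS4 inhibition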
Target sequence (P49798 whole entry, looked up): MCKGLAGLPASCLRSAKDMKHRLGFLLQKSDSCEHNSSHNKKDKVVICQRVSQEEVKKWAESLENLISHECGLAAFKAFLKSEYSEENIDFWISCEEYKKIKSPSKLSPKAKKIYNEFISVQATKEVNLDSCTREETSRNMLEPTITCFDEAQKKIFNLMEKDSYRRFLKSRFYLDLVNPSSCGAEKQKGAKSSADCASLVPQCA
MrgX1 PAM conf = MrgX1 positive allosteric modulators, duplicate retest, confirmation, HEK293 cells, Fluo-4 calcium flux | shares compounds with MrgX1 PAM | Fluo-4 calcium fluorescence, FDSS | activation (ratio percentage), % at 10 µM | hit rate 13% among 1,200;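 active = ratio at least 3 SD above the weak peptide control, stable starting fluorescence, no direct agonism earlier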;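 note: compound followed by low BAM8-22 agonist challenge near EC20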
HEK293 Ca flux = nonspecific calcium signal in parental HEK293, confirmation, counter-screen for MrgX1 antagonist project, parental HEK293 cells, Fluo-4 calcium flux. Fluo-4 calcium fluorescence, FDSS. fluorescence ratio F(max-min)/F0 at 10 µM. shares compounds with MrgX1 antagonist. AID 624111, 2012. hit rate 2% among 4,000;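 active = duplicate-averaged calcium fluorescence ratio at least three times the standard deviation of buffer wells, a nonspecific response in parental cells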
HEK293 Ca counter = calcium response in parental HEK293 cells, primary screen, counter-screen for MrgX1 allosteric activator project, cell-based, Fluo-4 calcium flux, duplicate. shares compounds with MrgX1 antagonist. Fluo-4 fluorescence ratio; hits give high values. fluorescence ratio F(max-min)/F0 at 10 µM. hit rate 0.4% among 4,000;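 active = calcium fluorescence ratio, averaged over duplicates, at least 3 SD of the buffer-well ratio, meaning a nonspecific response in receptor-free cells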;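 note: untransfected parental HEK293 lacking MrgX1 used as counterscreen for MrgX1 allosteric activators; fluorescence change taken during the second addition on a kinetic imager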
HEK293 Ca cntr2 = calcium response in parental HEK293 cells, primary screen, counter-screen for MrgX1 agonist project, cell-based, Fluo-4 calcium flux, duplicate, agonist mode | shares compounds with MrgX1 antagonist | Fluo-4 calcium fluorescence (FDSS); hits give high values | fluorescence ratio F(max-min)/F0 at 10 µM | hit rate 8.7% among 4,000;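 active = calcium fluorescence ratio at least three times the spread of buffer wells, meaning a non-specific response in parental cells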
Numbers without * were called inactive; i = inactive; nt = no result shown; ! = repeats disagree. A selection: hits, their analogues and other compounds. The true share with any hit is near 3.5%.

SMILES | MrgX1 antagonist | MrgX1 ag | MrgX1 PAM | RGS4 act | RGS4 block | MrgX1 PAM conf | HEK293 Ca flux | HEK293 Ca counter | HEK293 Ca cntr2
Cc1ccc(-n2c(C)c3c(C)nnc(C)c3c2C)cc1N | i | i | 22* | i | i | i | i | i | i
COc1ccc(CN2C(=O)c3cccnc3C2=O)cc1S(=O)(=O)NC1CCCCC1 | i | i | i | i | i | nt | nt | nt | nt
Cc1cc(C)nc(SCC(=O)N2CCCCC2)n1 | i | i | i | i | i | nt | nt | nt | nt
NC(=O)c1c(NC(=O)c2cccs2)sc2c1CCCCCC2 | i | i | 8.5* | i | i | i | i | i | i
CSc1cccc(NC(=O)c2ccc(NC3=NC4CS(=O)(=O)CC4S3)cc2)c1 (stereo not drawn) | i | i | i | i | i | nt | nt | nt | nt
CCN(CC)C(=O)Oc1ccnc2cc(Cl)ccc12 | i | i | 7.4* | i | i | i | i | i | i
COC(=O)[C@@H](Cc1c[nH]c2ccccc12)NC(=O)c1cc(=O)[nH]c2ccccc12 | i | i | i | i | i | nt | nt | nt | nt
CN(Cc1ccc(N(C)C)cc1)C(=O)c1cc2ccccc2o1 | i | i | 12* | i | i | 8.2%* | i | i | i
COc1ccccc1NC(=O)c1ccccc1NS(C)(=O)=O | i | i | 11* | i | i | i | i | i | i
COC(=O)c1sc(NC(=S)NC(=O)c2ccccc2C)nc1C | i | i | 7.3* | i | i | i | i | i | 56*
CC(C)(C)c1csc(SCC(=O)Nc2ccc(Cl)cn2)n1 | i | i | 19* | i | i | 5.1%* | i | i | i
Cc1ccc(NC(=O)C2CCN(C(=O)c3ccco3)CC2)cc1C | i | i | i | i | i | nt | nt | nt | nt
CCc1cc2ccc(OC)cc2nc1SCC(=O)N1CCN(C(=O)c2ccco2)CC1 | i | i | 6.6* | i | i | i | i | i | i
O=C(NCc1ccc2c(c1)OCO2)c1ccc(S(=O)(=O)N2CCOCC2)cc1 | i | i | i | i | i | nt | nt | nt | nt
O=c1c(-c2ccccc2)[n+]([O-])c2ccccc2n1O | i | i | 21* | i | i | 12%* | i | i | i
CC1CCc2c(C(=O)Nc3ccccn3)csc2C1 (stereo not drawn) | i | i | 8.3* | i | i | i | i | i | i
COc1ccc(/C=C/C(=O)NCCc2ccc(OC)c(OC)c2)cc1 | i | i | i | i | i | nt | nt | nt | nt
O=C(c1cc2nc(-c3ccc(F)cc3)cc(C(F)(F)F)n2n1)N1CCCCC1c1cccnc1 (stereo not drawn) | i | i | 7.1* | i | i | i | i | i | i
Cc1ccc2nc(Cl)c(-c3ccccc3)cc2c1 | i | i | 8.3* | i | i | i | i | i | i
O=C(CCl)Nc1cccc(Oc2ccccc2)c1 | i | i | 13* | i | i | i | i | i | 48*
C=CCOc1c(Br)cc(/C=N/NC(N)=O)cc1OC | i | i | i | i | i | nt | nt | nt | nt
CCOc1ccc(NC(=O)CC2C(=O)NCCN2C(=O)Nc2ccccc2)cc1 (stereo not drawn) | i | i | i | i | i | nt | nt | nt | nt
Cc1nc(Oc2ccccc2)c2ccsc2n1 | i | i | 9.8* | i | i | 4.8%* | i | i | i
O=C(c1ccccc1Cl)N1CCNCC1 | i | i | i | i | i | nt | nt | nt | nt
COC(=O)C(CC(=O)c1ccc(Cl)cc1)c1ccc(C(C)C)cc1 (stereo not drawn) | i | i | 7.1* | i | i | i | i | i | i
SMILES | MrgX1 antagonist | MrgX1 ag | MrgX1 PAM | RGS4 act | RGS4 block | MrgX1 PAM conf | HEK293 Ca flux | HEK293 Ca counter | HEK293 Ca cntr2
COc1ccc(-c2cc(C(=O)Nc3c(F)cc(F)cc3Br)no2)cc1 | i | i | 8.9* | i | i | i | i | i | i
CCn1nc(C)c(CCC(=O)O)c1C | i | i | 10* | i | i | i | i | i | i
CN1CCN(C(c2ccccc2)c2ccc(Cl)cc2)CC1 (stereo not drawn) | i | i | i | nt | nt | nt | nt | nt | nt
COc1cc(OC)cc(C(=O)NCCn2ccc3ccccc32)c1 | i | i | i | i | i | nt | nt | nt | nt
CCc1ccc(S(=O)(=O)NC(=S)NC2CCCCC2)cc1 | i | i | 16* | i | i | i | i | i | i
Cc1cc(N2CCN(C)CC2)nc2ccc(NC(=S)N3CCC4(CC3)OCCO4)cc12 | i | i | 7.4* | i | i | i | i | i | i
CCOc1cccc(NC(=O)CSc2nncn2N)c1 | i | i | 7.4* | i | i | i | i | i | i
COc1ccc(N/C(C)=C/C(=S)Nc2ccccc2)cc1 | i | i | 27* | i | i | i | i | i | i
Cc1cc(NC(=O)c2cc(-c3ccccc3Cl)nc3ccccc23)no1 | i | i | i | i | i | nt | nt | nt | nt
COC(=O)C1CCN(S(=O)(=O)c2ccc(NC(C)=O)cc2)CC1 | i | i | i | i | i | nt | nt | nt | nt
CCNC(=S)Nc1cccc(S(=O)(=O)NC2=NCCC2)c1 | i | i | i | i | i | nt | nt | nt | nt
